In ChEMBL document CHEMBL4270490, “Synthesis and biological evaluation of morpholine-substituted diphenylpyrimidine derivatives (Mor-DPPYs) as potent EGFR T790M inhibitors with improved activity toward the gefitinib-resistant non-small cell lung cancers (NSCLC)” (Eur J Med Chem, 2017):

Key:
[1] = system: A549; assay: Antiproliferative activity against human A549 cells incubated for 72 hrs by MTT assay; assay type: functional, cell-based; settings: A549, 72 h
[2] = system: NCI-H1975; assay: Antitumor activity against human NCI-H1975 cells xenografted in STOCK-Foxn1nu/Nju nude mouse assessed as inhibition of tumor growth at 50 mg/kg/day, po qd for 14 days relative to untreated control; assay type: functional; settings: 336 h, read-out: TGI
Summary of the method: (§1)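 Nude mice (STOCK-Foxn1nu/Nju, 5–6 weeks, 20–25 g) were given s.c. 3×10⁶ H1975 cells in 0.1 mL PBS in the right oxter. Dosing began three days after implant, with random allocation to groups. Doses were 10, 20 or 50 mg/kg, oral, once daily for 14 days; vehicle controls got oral 25% PEG-400. Tumor volume was taken as A×B²/2 from perpendicular diameters. Tumors were excised and weighed at the end. n = 5, mean ±SD.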

[3] = Antiproliferative activity against NHBE cells incubated for 72 hrs by MTT assay; assay type: ADME, cell-based; settings: Homo sapiens
[4] = system: HCC827; assay: Antiproliferative activity against human HCC827 cells incubated for 72 hrs by MTT assay; assay type: functional, cell-based; settings: HCC827, 72 h
[5] = system: NCI-H1975; assay: Antiproliferative activity against human NCI-H1975 cells incubated for 72 hrs by MTT assay; assay type: functional, cell-based; settings: NCI-H1975, 72 h
[6] = system: A-431; assay: Antiproliferative activity against human A431 cells incubated for 72 hrs by MTT assay; assay type: functional, cell-based; settings: A-431, 72 h
[7] = target: T1, Epidermal growth factor receptor (Homo sapiens, UniProt P00533); assay type: cell-based, Sf9
[8] = target: Epidermal growth factor receptor (Homo sapiens, UniProt P00533, L858R/T790M); assay: biochemical; assay type: cell-based, Sf9
[9] = system: Mus musculus; assay: Toxicity in human NCI-H1975 cells xenografted STOCK-Foxn1nu/Nju nude mouse assessed as mouse mortality 10 to 50 mg/kg/day, po qd for 14 days relative to untreated control; assay type: organism-based; settings: in vivo, 336 h
Summary of the method: (§2)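 Female/male unstated; 5–6-week-old nude mice (20–25 g) implanted subcutaneously in the right oxter with 3×10⁶ H1975 cells in 0.1 mL PBS. After 3 days, mice were randomised into groups and dosed orally once daily for 14 days at 10, 20 or 50 mg/kg; controls received oral 25% PEG-400. Tumour volume was taken as A×B²/2. Body weight and mortality were monitored. Tumours were weighed at sacrifice. n = 5.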

[10] = system: Epidermal growth factor receptor (Homo sapiens), P00533 [L858R,T790M]; assay: Inhibition of EGFR L858R/T790M mutant phosphorylation in human NCI-H1975 cells assessed as reduction in AKT phosphorylation at 0.2 to 5 uM by Western blotting assay; assay type: cell-based
Summary of the method: (§3)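 H1975 and A431 cells were treated and then lysed. Lysates were cleared at 12,000 g, 15 min, 4 °C. 50 µg protein was run on 8–12% SDS-PAGE and transferred to PVDF. Membranes were blocked in 5% skim milk, then probed for EGFR, p-EGFR, AKT, p-AKT, ERK, p-ERK and actin. Detection was by ECL. Band IOD was normalized to actin.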

[11] = system: NCI-H1975; assay: Antitumor activity against human NCI-H1975 cells xenografted in STOCK-Foxn1nu/Nju nude mouse assessed as inhibition of tumor growth at 20 mg/kg/day, po qd for 14 days relative to untreated control; assay type: functional; settings: 336 h, read-out: TGI; summary of the method: as §2
[12] = system: Epidermal growth factor receptor (Homo sapiens), P00533 [L858R,T790M]; assay: Inhibition of EGFR L858R/T790M mutant phosphorylation in human NCI-H1975 cells at 0.2 to 5 uM by Western blotting assay; assay type: cell-based; summary of the method: as §3
[13] = system: Mus musculus; assay: Toxicity in human NCI-H1975 cells xenografted STOCK-Foxn1nu/Nju nude mouse assessed as body weight loss 10 to 50 mg/kg/day, po qd for 14 days relative to untreated control; assay type: organism-based; settings: in vivo, 336 h
Summary of the method: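 Body weight was tracked over 14 days of once-daily oral dosing at 10, 20 or 50 mg/kg, against 25% PEG-400 vehicle. Mice were nude (STOCK-Foxn1nu/Nju, 5–6 weeks, 20–25 g) carrying s.c. H1975 xenografts (3×10⁶ cells in PBS). Dosing started three days after implant. n = 5, mean ±SD.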

[14] = target: T1, Epidermal growth factor receptor; assay: Inhibition of wild type EGFR phosphorylation in human A431 cells assessed as reduction in AKT phosphorylation at 0.2 to 5 uM by Western blotting assay; assay type: cell-based; summary of the method: as §3
[15] = target: T1, Epidermal growth factor receptor; assay: Inhibition of wild type EGFR phosphorylation in human A431 cells assessed as reduction in ERK phosphorylation at 0.2 to 5 uM by Western blotting assay; assay type: cell-based; summary of the method: as §3
[16] = system: Epidermal growth factor receptor (Homo sapiens), P00533 [L858R,T790M]; assay: Inhibition of EGFR L858R/T790M mutant phosphorylation in human NCI-H1975 cells assessed as reduction in ERK phosphorylation at 0.2 to 5 uM by Western blotting assay; assay type: cell-based; summary of the method: as §3
[17] = system: Epidermal growth factor receptor (Homo sapiens), P00533 [L858R,T790M]; assay: Inhibition of EGFR L858R/T790M mutant phosphorylation in human NCI-H1975 cells at 5 uM by Western blotting assay; assay type: cell-based; summary of the method: as §3
[18] = target: T1, Epidermal growth factor receptor; assay: Inhibition of wild type EGFR phosphorylation in human A431 cells at 0.2 to 5 uM by Western blotting assay; assay type: cell-based; summary of the method: as §3
[19] = system: NCI-H1975; assay: Antitumor activity against human NCI-H1975 cells xenografted in STOCK-Foxn1nu/Nju nude mouse assessed as inhibition of tumor growth at 10 mg/kg/day, po qd for 14 days relative to untreated control; assay type: functional; settings: 336 h, read-out: TGI; summary of the method: as §1
[20] = system: NCI-H1975; assay: Antitumor activity against human NCI-H1975 cells xenografted in STOCK-Foxn1nu/Nju nude mouse assessed as inhibition of tumor growth at 10 to 50 mg/kg/day, po qd for 14 days relative to untreated control; assay type: functional, organism-based; summary of the method: as §1
[21] = system: Mus musculus; assay: Toxicity in human NCI-H1975 cells xenografted STOCK-Foxn1nu/Nju nude mouse assessed as drug tolerability 10 to 50 mg/kg/day, po qd for 14 days relative to untreated control; assay type: organism-based; settings: in vivo, 336 h; summary of the method: as §2

Chain of Epidermal growth factor receptor (Homo sapiens), P00533 [L858R,T790M] (P00533 whole entry T790M/L858R, looked up): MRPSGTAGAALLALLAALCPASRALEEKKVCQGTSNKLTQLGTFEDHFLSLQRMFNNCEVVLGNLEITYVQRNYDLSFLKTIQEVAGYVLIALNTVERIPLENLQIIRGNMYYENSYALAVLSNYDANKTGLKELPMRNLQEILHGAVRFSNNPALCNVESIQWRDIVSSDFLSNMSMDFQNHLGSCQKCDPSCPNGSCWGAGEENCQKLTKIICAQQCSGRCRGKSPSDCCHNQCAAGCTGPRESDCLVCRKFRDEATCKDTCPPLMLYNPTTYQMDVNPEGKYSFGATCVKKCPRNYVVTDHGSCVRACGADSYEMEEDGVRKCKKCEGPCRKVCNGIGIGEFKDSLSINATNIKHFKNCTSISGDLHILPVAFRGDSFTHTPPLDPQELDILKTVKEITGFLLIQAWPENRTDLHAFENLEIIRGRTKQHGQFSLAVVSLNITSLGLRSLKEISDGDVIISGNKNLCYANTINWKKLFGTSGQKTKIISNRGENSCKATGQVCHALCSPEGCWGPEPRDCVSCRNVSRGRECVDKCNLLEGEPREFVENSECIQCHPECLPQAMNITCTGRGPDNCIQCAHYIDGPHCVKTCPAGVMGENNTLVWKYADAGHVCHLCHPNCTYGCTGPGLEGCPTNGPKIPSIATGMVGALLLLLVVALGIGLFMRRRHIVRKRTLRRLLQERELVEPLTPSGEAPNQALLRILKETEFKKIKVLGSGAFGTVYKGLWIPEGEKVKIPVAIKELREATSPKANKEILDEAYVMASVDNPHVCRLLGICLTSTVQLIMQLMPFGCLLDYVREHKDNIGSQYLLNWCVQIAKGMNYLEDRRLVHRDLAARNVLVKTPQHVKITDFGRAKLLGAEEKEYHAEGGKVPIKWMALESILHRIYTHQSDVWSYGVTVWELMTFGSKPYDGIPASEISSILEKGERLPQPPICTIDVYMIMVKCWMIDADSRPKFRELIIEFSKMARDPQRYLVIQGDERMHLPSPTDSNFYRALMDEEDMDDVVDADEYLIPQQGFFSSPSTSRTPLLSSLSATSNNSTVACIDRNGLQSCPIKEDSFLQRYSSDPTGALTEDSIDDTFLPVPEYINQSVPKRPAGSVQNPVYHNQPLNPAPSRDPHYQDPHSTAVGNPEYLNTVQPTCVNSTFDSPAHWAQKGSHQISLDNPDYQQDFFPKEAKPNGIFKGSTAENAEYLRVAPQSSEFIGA
Chain of Epidermal growth factor receptor (Homo sapiens, UniProt P00533, L858R/T790M) (P00533 25-1210 T790M/L858R limits assumed): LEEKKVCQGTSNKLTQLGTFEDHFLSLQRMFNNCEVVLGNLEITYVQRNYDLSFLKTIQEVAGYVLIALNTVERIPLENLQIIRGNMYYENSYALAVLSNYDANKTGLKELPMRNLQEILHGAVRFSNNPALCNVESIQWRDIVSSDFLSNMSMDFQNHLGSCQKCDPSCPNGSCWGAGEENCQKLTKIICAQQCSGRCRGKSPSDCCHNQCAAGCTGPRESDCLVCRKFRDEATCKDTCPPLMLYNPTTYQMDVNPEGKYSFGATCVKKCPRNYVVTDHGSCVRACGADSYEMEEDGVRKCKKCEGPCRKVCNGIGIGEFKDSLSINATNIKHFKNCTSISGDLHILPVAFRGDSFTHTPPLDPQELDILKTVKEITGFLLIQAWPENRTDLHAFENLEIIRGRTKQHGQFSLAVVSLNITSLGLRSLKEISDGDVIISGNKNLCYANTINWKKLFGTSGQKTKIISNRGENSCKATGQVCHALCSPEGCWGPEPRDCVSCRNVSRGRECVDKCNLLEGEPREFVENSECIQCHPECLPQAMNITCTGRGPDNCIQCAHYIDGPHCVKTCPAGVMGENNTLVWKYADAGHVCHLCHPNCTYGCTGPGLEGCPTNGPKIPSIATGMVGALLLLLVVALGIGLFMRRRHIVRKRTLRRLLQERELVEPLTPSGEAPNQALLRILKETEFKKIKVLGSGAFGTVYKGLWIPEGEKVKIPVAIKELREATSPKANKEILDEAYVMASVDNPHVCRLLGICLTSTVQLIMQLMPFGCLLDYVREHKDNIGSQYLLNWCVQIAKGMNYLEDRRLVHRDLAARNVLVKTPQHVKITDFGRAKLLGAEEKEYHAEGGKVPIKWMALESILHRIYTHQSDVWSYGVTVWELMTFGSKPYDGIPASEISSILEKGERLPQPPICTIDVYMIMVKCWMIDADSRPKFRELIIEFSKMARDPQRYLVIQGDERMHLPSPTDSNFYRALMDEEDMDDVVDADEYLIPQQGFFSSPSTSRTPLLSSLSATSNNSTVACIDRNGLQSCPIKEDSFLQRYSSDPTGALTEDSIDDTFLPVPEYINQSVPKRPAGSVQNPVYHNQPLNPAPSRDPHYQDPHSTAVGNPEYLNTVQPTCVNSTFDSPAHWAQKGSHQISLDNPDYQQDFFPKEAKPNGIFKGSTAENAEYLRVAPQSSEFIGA
T1 sequence (P00533 whole entry): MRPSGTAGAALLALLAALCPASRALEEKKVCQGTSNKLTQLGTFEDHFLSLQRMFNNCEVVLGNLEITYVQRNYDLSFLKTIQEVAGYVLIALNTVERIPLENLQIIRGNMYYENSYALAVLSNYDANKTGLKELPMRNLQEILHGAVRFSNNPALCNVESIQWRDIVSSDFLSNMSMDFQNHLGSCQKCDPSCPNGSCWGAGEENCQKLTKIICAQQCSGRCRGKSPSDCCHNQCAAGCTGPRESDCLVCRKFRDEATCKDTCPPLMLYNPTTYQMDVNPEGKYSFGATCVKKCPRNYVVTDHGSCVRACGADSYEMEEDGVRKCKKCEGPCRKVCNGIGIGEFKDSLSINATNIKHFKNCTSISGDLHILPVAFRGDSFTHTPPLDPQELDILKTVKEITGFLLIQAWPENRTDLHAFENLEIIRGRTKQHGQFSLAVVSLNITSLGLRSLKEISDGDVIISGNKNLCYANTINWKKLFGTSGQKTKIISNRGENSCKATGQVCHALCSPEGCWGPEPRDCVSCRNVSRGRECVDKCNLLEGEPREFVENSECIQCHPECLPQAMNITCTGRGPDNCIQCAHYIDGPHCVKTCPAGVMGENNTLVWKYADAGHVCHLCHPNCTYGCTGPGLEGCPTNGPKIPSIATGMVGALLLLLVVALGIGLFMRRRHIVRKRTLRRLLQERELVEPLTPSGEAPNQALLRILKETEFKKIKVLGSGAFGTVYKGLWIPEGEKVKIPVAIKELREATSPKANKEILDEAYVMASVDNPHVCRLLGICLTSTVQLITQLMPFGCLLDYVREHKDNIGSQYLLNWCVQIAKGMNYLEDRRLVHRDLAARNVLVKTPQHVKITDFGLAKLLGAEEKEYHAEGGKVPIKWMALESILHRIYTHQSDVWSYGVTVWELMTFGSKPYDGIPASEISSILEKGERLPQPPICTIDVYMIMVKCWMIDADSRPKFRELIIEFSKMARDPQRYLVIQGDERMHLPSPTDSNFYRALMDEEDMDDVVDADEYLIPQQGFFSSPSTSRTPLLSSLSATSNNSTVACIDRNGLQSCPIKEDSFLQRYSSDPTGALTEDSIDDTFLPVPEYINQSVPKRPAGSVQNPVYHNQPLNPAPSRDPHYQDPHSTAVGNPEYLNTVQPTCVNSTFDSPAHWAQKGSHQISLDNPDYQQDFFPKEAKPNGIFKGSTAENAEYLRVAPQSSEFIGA

SMILES	IC50 [1] [nM]	IC50 [3] [nM]	IC50 [4] [nM]	IC50 [5] [nM]	IC50 [6] [nM]	IC50 [7] [nM]	IC50 [8] [nM]	also measured
C=CC(=O)Nc1cccc(Nc2nc(Nc3ccc(N4CCN(C(C)=O)CC4)cc3OC)ncc2C(F)(F)F)c1 [ROCILETINIB]	3240	> 40000	31	299				inhibition in vivo at 50 mg/kg/day [2]: 70.2%
C=CC(=O)Nc1cccc(Nc2nc(Nc3ccc(OCCN4CCOCC4)cc3)ncc2Cl)c1	5710	31500	43	215	385	961	94.7	
C=CC(=O)Nc1ccccc1Nc1nc(Nc2ccc(CN3CCOCC3)cc2)ncc1Cl	2640	> 40000	995	104	112	> 800	15.3	
C=CC(=O)Nc1cccc(Nc2nc(Nc3ccc(OCCN4CCOCC4)c(Cl)c3)ncc2Cl)c1	14000	22400	57	500	870	> 1000	> 100	
C=CC(=O)Nc1ccccc1Nc1nc(Nc2ccc(NC(=O)CN3CCOCC3)cc2)ncc1Cl	5110	21600	491	128	104	592	21.7	
C=CC(=O)Nc1ccccc1Nc1nc(Nc2ccc(OCC(=O)N3CCOCC3)cc2)ncc1Cl	2650	39500	418	132	42	143	24.8	
C=CC(=O)Nc1cccc(Nc2nc(Nc3ccc(CN4CCOCC4)cc3)ncc2Cl)c1	4450	> 40000	44	37	382			Activity [9]: Non-Toxic; inhibition [10]: Dose-dependent effect; inhibition in vivo at 20 mg/kg/day [11]: 45.3%; inhibition [12]: Dose-dependent effect; Activity [13]: < 5%; inhibition (INH) [14]: Dose-dependent effect; inhibition (INH) [15]: Dose-dependent effect; inhibition [16]: Dose-dependent effect; inhibition [17]: 100%; inhibition in vivo at 50 mg/kg/day [2]: 64.6%; inhibition (INH) [18]: Dose-dependent effect; inhibition in vivo at 10 mg/kg/day [19]: 39%; TGI [20]: Dose-dependent effect; Activity [21]: Non-Toxic
C=CC(=O)Nc1cccc(Nc2nc(Nc3ccc(CN4CCOCC4)cc3OC)ncc2Cl)c1	16600	28800	52	287	2060	> 500	17	
C=CC(=O)Nc1ccccc1Nc1nc(Nc2ccc(OCCCN3CCOCC3)cc2)ncc1Cl	4740	> 40000	587	217	584	767	21.5	
C=CC(=O)Nc1cccc(Oc2nc(Nc3ccc(CC(=O)N4CCOCC4)cc3)ncc2Cl)c1	2940	> 40000	48	296	2190	996	101	
C=CC(=O)Nc1ccccc1Nc1nc(Nc2ccc(OCCN3CCOCC3)cc2)ncc1Cl	4700	> 40000	524	240	478			
C=CC(=O)Nc1cc(Nc2nccc(-c3cn(C)c4ccccc34)n2)c(OC)cc1N(C)CCN(C)C [OSIMERTINIB]								inhibition in vivo at 20 mg/kg/day [11]: 98.8%
C=CC(=O)Nc1cccc(Nc2nc(Nc3ccc(CN4CCOCC4)cc3)ncc2F)c1	4460	22700	41	609	444	500	80.8	
C=CC(=O)Nc1cccc(Nc2nc(Nc3ccc(CC(=O)N4CCOCC4)cc3)ncc2Cl)c1	1660	22000	58	256	760	< 500	96.6	
